# Hits are enriched below; roughly 3.4% of the tested compounds scored in any of these assays.
# E-selectin induc = E-selectin induction in HUVECs, primary screen, imaging, HUVEC, immunofluorescence imaging, single point | P16581 | normalized: neutral wells 0, TNF-alpha wells 100 | activation, % at 7.58 µM | 260,000 tested, 0.37% active | AID 686992, 2013;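 active = mean E-selectin-positive cell signal at least 10% of the positive control, reached in at least 60% of replicates, without over 20% cell loss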
#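 Read-out basis: % PE-positive cells; Test system: HUVEC primary endothelial cells; Technique: immunofluorescence imaging; Dosing: single-point compound dose.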
# rRNA inh HTS = reduced GFP signal of wild-type E. coli, primary screen, bacterial rRNA inhibitor project, GFP/RFP fluorescence, OD600, single point; AID 720706, 2013; GFP signal change (wild-type ribosome), % (test concentration not listed); E. coli WT GFP vs humanized-ribosome RFP mutants, 24 h; stronger effect = lower value; DMSO median 0, no signal -100; 350,000 tested, 1.6% active;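 active = significant combined selectivity score with lowered wild-type GFP, culture density cut under 30%, mutant RFP and density less affected; inactive = any of these conditions unmet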
# S100A4 MyoIIA = inhibitors of S100A4-myosin IIA peptide binding, primary screen, biochemical, fluorescence polarization, TAMRA-MyoIIA peptide. Protein S100-A4 (Homo sapiens), P26447. AID 652163, 2013. inhibition, % at 10.7 µM. 360,000 tested, 0.14% active;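 active = mean inhibition of at least 70% across replicates, with every replicate also reaching that level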
#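 Material: human S100A4 monomer with TAMRA-labelled myosin IIA peptide; buffer or medium: HEPES pH 7.2 with CaCl2, KCl, NaCl, DTT, Triton; compound dosing: one concentration per compound; schedule: 5 min incubation before reading; benchmarks: neutral control DMSO, positive control TFP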
# ERAP1 inh = human ERAP1 aminopeptidase inhibitors, primary screen, biochemical, single point, plate reader; Endoplasmic reticulum aminopeptidase 1 (Homo sapiens), Q9NZ08; recombinant ERAP1, Leu-AMC fluorescence, 60 min; inhibition, % at 10.7 µM; 340,000 tested, 0.15% active;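 active = mean replicate inhibition of at least 30%, or all replicates individually reaching that 30% level; inactive = mean below 30% and not every replicate reaching it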;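 note: 0% = neutral control wells and 100% = L-leucinethiol positive control wells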
# SIRT5 block = SIRT5 desuccinylase inhibitors, primary screen, biochemical, fluorescence imaging, single point, set 5; inhibition, % at 15 µM; NAD-dependent protein deacylase sirtuin-5, mitochondrial (Homo sapiens), Q9NXA8; Purified SirT5, succinyl-peptide AMC, trypsin-coupled fluorescence; 330,000 tested, 1.1% active; in the data active = inhibition above about 15%
# MLL AF4-AF9 inh = inhibitors of AF4 peptide binding to AF9, primary screen, biochemical, AlphaScreen, biotin-AF4 peptide, FLAG-AF9, single point; Protein AF-9 (Homo sapiens), P42568; inhibition, % at 10 µM; 350,000 tested, 0.47% active;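 active = every replicate reaching a set inhibition limit, whatever the replicate mean, cut at about 25% in these data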;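 note: 0% = plate neutral control median and 100% = total signal loss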
# Starred values were filed as active, the others as inactive; x = no result given.
SMILES,E-selectin induc,rRNA inh HTS,S100A4 MyoIIA,ERAP1 inh,SIRT5 block,MLL AF4-AF9 inh
C[C@@H]1CN([C@@H](C)CO)C(=O)c2cc(NC(=O)Nc3ccc4c(c3)OCO4)ccc2O[C@@H]1CN(C)C(=O)Nc1ccc(C(F)(F)F)cc1,1,-15,0,1,16*,-1
CC(=O)Nc1ccc(S(=O)(=O)Nc2nc3ccccc3nc2Nc2ccc(C(=O)O)c(O)c2)cc1,0,10,-6,12,47*,-28
C[C@@H]1CN([C@H](C)CO)C(=O)c2cc(NC(=O)C3CCCCC3)ccc2O[C@@H]1CN(C)C(=O)Nc1ccccc1,1,1,1,3,4,-13
Nc1cc(S(=O)(=O)Nc2cc(Cl)ccc2Cl)ccc1N1CCCC1,-1,-28,-19,x,-3,-4
COc1ccc2c3c([nH]c2c1)[C@@H](CO)N(C)CC31CN(C(=O)Nc2c(C)noc2C)C1,x,1,x,x,x,x
CC(C)(C)S(=O)N1Cc2cc(C(=O)O)nc(-c3cccc(C#CCC4CCCC4)c3)c2[C@H]1CCO (some centres undefined),x,-8,x,x,x,x
C[C@@H]1CN([C@H](C)CO)C(=O)c2cc(NC(=O)CCCCCC(=O)Nc3ccccc3N)ccc2O[C@@H]1CN(C)S(=O)(=O)c1ccc(F)cc1,-2,-7,-25,0,3,-6
Cc1ccc(-c2ccc([C@H]3[C@H](CO)N4CCCCN(S(=O)(=O)c5cccc(C)c5)C[C@@H]34)cc2)cc1,x,x,9,-2,2,0
COc1ccc(CCC(=O)NNC(=S)NCc2ccc(F)cc2)cc1,0,-29*,-6,4,-1,-1
COc1ccc(-c2csc(-c3ccc(O)cc3)n2)cc1,2,-28*,5,3,-6,6
CCOC(=O)Cc1csc(NC(=O)COc2ccc(C)cc2)n1,x,-8,2,6,0,-10
OCCN1CCN(CC/C=C2/c3ccccc3Sc3ccc(C(F)(F)F)cc32)CC1,0,-59,-13,-1,-10,27*
COCC(=O)N1[C@@H]2Cn3c(ccc(/C=C/c4ccccc4)c3=O)[C@H]1[C@@H](C(=O)N1CCOCC1)[C@@H]2CO,0,0,-51,128*,-104,3
C/C(=N\NC(=S)NC1CCCCC1)c1c(F)cccc1F,x,-56,-3,1,-1,12
CCCNC(=O)/C(=C/c1cn(S(=O)(=O)N(C)C)c2ccccc12)NC(=O)c1ccc(OC)cc1,x,-26*,-2,-2,x,0
O=C(Nc1ncc2c(n1)CC(c1ccco1)CC2=O)c1ccco1 (centres undefined),0,6,-4,2,x,-20
Cc1ccc(C(C(=O)NC(C)(C)C)N(C(=O)CCC(=O)Nc2ccccn2)c2ccccc2F)cc1 (centres undefined),2,-3,-1,1,19*,3
CC(C)C(=O)Nc1ccc2c(c1)C(=O)N(C)[C@H]1CC[C@@H](CC(=O)NCc3ccccc3F)O[C@H]1CO2,0,-4,x,x,x,x
C[C@H]1CN([C@@H](C)CO)C(=O)c2c(c3ccccc3n2C)-c2ccccc2CO[C@H]1CN(C)S(=O)(=O)c1ccc(C(F)(F)F)cc1,11,6,-4,3,0,2
O=C(NN=Cc1ccc(O)cc1)c1ccccc1NS(=O)(=O)c1cccs1,1,-37*,-7,-7,4,-4
Cn1c(SCC(=O)Nc2ccccc2-c2ccccc2)nnc1-c1ccco1,x,-24*,-12,4,-3,-11
C[C@H](CO)N1C[C@H](C)[C@H](CN(C)Cc2ccncc2)Oc2c(NS(=O)(=O)c3ccccc3)cccc2C1=O,0,2,-8,-1,0,-2
CC(C)C#Cc1cnc2c(c1)C(=O)N([C@@H](C)CO)C[C@H](C)[C@@H](CN(C)C(=O)Nc1ccc(F)cc1)O2,0,-1,-3,10,3,-15
